Data reported in ChEMBL document CHEMBL4376859, “Prodrugs for nitroreductase-based cancer therapy-3: Antitumor activity of the novel dinitroaniline prodrugs/Ssap-NtrB enzyme suicide gene system: Synthesis, in vitro and in silico evaluation in prostate cancer” (Eur J Med Chem, 2020).
Activity calls are given as the source filed them. The calls are words filed in the database; no cut-off is given here.

How the values were obtained:
[1] = target: T1, Putative nitroreductase (Staphylococcus saprophyticus subsp. saprophyticus (strain ATCC 15305 / DSM20229 / NCIMB 8711 / NCTC 7292 / S-41), UniProt Q4A0P1); assay: Substrate activity at Staphylococcus saprophyticus nitroreductase expressed in Escherichia coli BL21 (DE3) assessed as retention time by HPLC analysis; format: ADME
T1 sequence (Q4A0P1 whole entry): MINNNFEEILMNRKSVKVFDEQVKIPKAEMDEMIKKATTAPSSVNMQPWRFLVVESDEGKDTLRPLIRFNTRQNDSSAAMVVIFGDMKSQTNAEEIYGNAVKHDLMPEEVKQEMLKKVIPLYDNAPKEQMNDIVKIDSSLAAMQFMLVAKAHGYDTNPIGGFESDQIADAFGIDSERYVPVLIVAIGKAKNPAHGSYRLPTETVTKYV

[2] = target: T1, Putative nitroreductase; assay: Substrate activity at Staphylococcus saprophyticus nitroreductase NtrB assessed as Kcat/Km using NADH as cofactor in Tris-Cl buffer at pH 7.5 by HPLC analysis relative to CB1954/NfsB; format: ADME
[3] = test system: PC-3; assay: Cytotoxicity against human PC3 cells […] Staphylococcus saprophyticus nitroreductase NtrB assessed as cell viability at 150 uM in presence of NADH as cofactor after 48 hrs by SRB assay relative to control; format: functional; conditions: PC-3, 48 h, read-out: Activity
Procedure, shortened: (§1)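 Compounds were reduced outside the cells by purified His-tag (Ni column) Ssap-NtrB. The reaction mix held 600 µM NADH and compound (150, 39, 9 µM, or 180, 18, 1.8 nM) and was applied to PC-3 cells. Controls were compound alone in 25 mM Tris/HCl pH 7.5, and enzyme alone at 31 µg/mL. After 48 h, SRB absorbance was read at 492 nm and converted to % viability.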

[4] = test system: PC-3; assay: Cytotoxicity against human PC3 cells […] Staphylococcus saprophyticus nitroreductase NtrB assessed as reduction in cell viability in presence of NADH as cofactor after 48 hrs by SRB assay; format: functional, cell-based; conditions: PC-3, 48 h; procedure, shortened: as §1
[5] = test system: Hep 3B2; assay: Cytotoxicity against human Hep3B cells assessed as cell viability at 9 to 150 uM after 24 hrs by MTT assay relative to control; format: functional
Procedure, shortened: (§2)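 Hep3B hepatoma, PC-3 prostate cancer and HUVEC (healthy control) cells were exposed to nitro compounds at 150, 75, 38, 19 and 9 µM for 24 h and 48 h. Viability was read by MTT assay, and IC50 values were derived from the growth inhibition curves.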

[6] = test system: Hep 3B2; assay: Cytotoxicity against human Hep3B cells assessed as cell viability at 9 to 150 uM after 48 hrs by MTT assay relative to control; format: functional; procedure, shortened: as §2
[7] = test system: PC-3; assay: Cytotoxicity against human PC3 cells assessed as cell viability at 9 to 150 uM after 24 hrs by MTT assay relative to control; format: functional; procedure, shortened: as §2
[8] = test system: PC-3; assay: Cytotoxicity against human PC3 cells assessed as cell viability at 9 to 150 uM after 48 hrs by MTT assay relative to control; format: functional; procedure, shortened: as §2
[9] = Cytotoxicity against human HUVEC cells assessed as cell viability at 9 to 150 uM after 24 hrs by MTT assay relative to control; format: cell-based; conditions: read-out: Activity; procedure, shortened: as §2
[10] = Cytotoxicity against human HUVEC cells assessed as cell viability at 9 to 150 uM after 48 hrs by MTT assay relative to control; format: cell-based; conditions: read-out: Activity; procedure, shortened: as §2
[11] = test system: PC-3; assay: Cytotoxicity against human PC3 cells assessed as reduction in cell viability after 48 hrs by SRB assay; format: functional, cell-based; procedure, shortened: as §1
[12] = test system: Hep 3B2; assay: Cytotoxicity against human Hep3B cells assessed as cell viability after 48 hrs by MTT assay; format: functional, cell-based; procedure, shortened: as §2
[13] = target: T1, Putative nitroreductase; assay: Substrate activity at Staphylococcus saprophyticus nitroreductase NtrB assessed as enzyme specific activity using NADH as cofactor in Tris-Cl buffer at pH 7.5 by HPLC analysis; format: ADME
[14] = substrate: O=[N+]([O-])c1ccc(Nc2ccc3ccccc3c2)c([N+](=O)[O-])c1; assay: Substrate activity at Staphylococcus saprophyticus nitroreductase NtrB assessed as Km using NADPH as cofactor in Tris-Cl buffer at pH 7.5 by HPLC analysis; format: ADME
[15] = substrate: CCC(=O)Nc1cc(N2CCOCC2)c([N+](=O)[O-])cc1[N+](=O)[O-]; assay: (§3) Substrate activity at Staphylococcus saprophyticus nitroreductase NtrB assessed as Km using NADH as cofactor in Tris-Cl buffer at pH 7.5 by HPLC analysis; format: ADME
[16] = substrate: Nc1ccccc1Nc1ccc([N+](=O)[O-])cc1[N+](=O)[O-]; assay: as §3; format: ADME
[17] = substrate: O=C(CC(F)(F)F)Nc1cc(N2CCOCC2)c([N+](=O)[O-])cc1[N+](=O)[O-]; assay: as §3; format: ADME
[18] = substrate: O=[N+]([O-])c1cc([N+](=O)[O-])c(Nc2ccc(S(=O)(=O)O)cc2)cc1Nc1ccc(S(=O)(=O)O)cc1; assay: as §3; format: ADME
[19] = substrate: O=[N+]([O-])c1ccc(N2CCCCC2)c([N+](=O)[O-])c1; assay: as §3; format: ADME
[20] = substrate: O=[N+]([O-])c1ccc(N2CCOCC2)c([N+](=O)[O-])c1; assay: as §3; format: ADME
[21] = substrate: NC(=O)c1cc(N2CC2)c([N+](=O)[O-])cc1[N+](=O)[O-]; assay: Substrate activity at Bacillus amyloliquefaciens nitroreductase ywrO assessed as Km using NADPH as cofactor in sodium phosphate buffer at pH 7.5 by HPLC analysis; format: ADME

O=[N+]([O-])c1ccc(N2CCOCC2)c([N+](=O)[O-])c1
Retention_time [1]: 19.38 min
fold change (FC) [2]: 1.25
viability at 150 µM [3]: 50%
IC50 [4]: > 150 µM
Activity [5]: >80%
Activity [6]: 51 - 80%
Activity [7]: >80%
Activity [8]: >80%
viability at 24 h, up to 150 µM [9]: > 80%
viability at 48 h, up to 150 µM [10]: > 80%
Activity [11]: inactive

O=[N+]([O-])c1ccc(Nc2cc(F)cc(F)c2)c([N+](=O)[O-])c1
IC50 [12]: 89.4 µM
Retention_time [1]: 17.74 min
Activity [5]: >80%
Activity [7]: >80%
Activity [8]: >80%
viability at 24 h, up to 150 µM [9]: 51 to 80%
viability at 48 h, up to 150 µM [10]: 51 to 80%
Activity [11]: inactive

Nc1ccccc1Nc1ccc([N+](=O)[O-])cc1[N+](=O)[O-]
Retention_time [1]: 16.85 min
fold change (FC) [2]: 0.41
IC50 [4]: 15 µM
Activity [5]: >80%
Activity [6]: >80%
Activity [7]: >80%
Activity [8]: >80%
viability at 24 h, up to 150 µM [9]: > 80%
viability at 48 h, up to 150 µM [10]: > 80%
Activity [11]: inactive

COc1cccc(Nc2ccc([N+](=O)[O-])cc2[N+](=O)[O-])c1
Retention_time [1]: 18.56 min
viability at 150 µM [3]: 50%
IC50 [4]: > 150 µM
Activity [5]: >80%
Activity [6]: >80%
Activity [7]: >80%
Activity [8]: >80%
viability at 24 h, up to 150 µM [9]: > 80%
viability at 48 h, up to 150 µM [10]: > 80%
Activity [11]: inactive

CCNc1ccc([N+](=O)[O-])cc1[N+](=O)[O-]
Retention_time [1]: 16.92 min
IC50 [4]: 6.43 µM
Activity [5]: 51 - 80%
Activity [6]: 51 - 80%
Activity [7]: >80%
Activity [8]: >80%
viability at 24 h, up to 150 µM [9]: > 80%
viability at 48 h, up to 150 µM [10]: > 80%
Activity [11]: inactive

O=[N+]([O-])c1ccc(NC2CCCCC2)c([N+](=O)[O-])c1
Retention_time [1]: 20.58 min
viability at 150 µM [3]: 50%
IC50 [4]: > 150 µM
Activity [5]: >80%
Activity [6]: >80%
Activity [7]: >80%
Activity [8]: >80%
viability at 24 h, up to 150 µM [9]: > 80%
viability at 48 h, up to 150 µM [10]: > 80%
Activity [11]: inactive

O=[N+]([O-])c1ccc(N2CCCCC2)c([N+](=O)[O-])c1
IC50 [12]: 50.3 µM
Retention_time [1]: 24.21 min
Activity [13]: 0.49 U/mg
Activity [5]: 51 - 80%
Activity [7]: >80%
Activity [8]: >80%
viability at 24 h, up to 150 µM [9]: > 80%
viability at 48 h, up to 150 µM [10]: 51 to 80%
Activity [11]: inactive

COCCC(=O)Oc1cc(N2CCOCC2)c([N+](=O)[O-])cc1[N+](=O)[O-]
Activity [5]: >80%
Activity [6]: >80%
viability at 24 h, up to 150 µM [9]: 51 to 80%
viability at 48 h, up to 150 µM [10]: 51 to 80%

B1: Putative nitroreductase (Staphylococcus saprophyticus subsp. saprophyticus ATCC 15305 = NCTC 7292) (protein)
chain: MINNNFEEILMNRKSVKVFDEQVKIPKAEMDEMIKKATTAPSSVNMQPWRFLVVESDEGKDTLRPLIRFNTRQNDSSAAMVVIFGDMKSQTNAEEIYGNAVKHDLMPEEVKQEMLKKVIPLYDNAPKEQMNDIVKIDSSLAAMQFMLVAKAHGYDTNPIGGFESDQIADAFGIDSERYVPVLIVAIGKAKNPAHGSYRLPTETVTKYV
Km [14]: 15.7 µM
kcat [14]: 0.1 s⁻¹
kcat/Km [14]: 8270 M⁻¹ s⁻¹
Km [15]: 14 µM
kcat [15]: 0.37 s⁻¹
kcat/Km [15]: 26500 M⁻¹ s⁻¹
Km [16]: 137 µM
kcat [16]: 0.315 s⁻¹
kcat/Km [16]: 2300 M⁻¹ s⁻¹
Km [17]: 9.95 µM
kcat [17]: 0.234 s⁻¹
kcat/Km [17]: 26500 M⁻¹ s⁻¹
Km [18]: 255 µM
kcat [18]: 3.4 s⁻¹
kcat/Km [18]: 13300 M⁻¹ s⁻¹
Km [19]: 104 µM
kcat [19]: 0.404 s⁻¹
kcat/Km [19]: 3900 M⁻¹ s⁻¹
Km [20]: 444 µM
kcat [20]: 3.1 s⁻¹
kcat/Km [20]: 6970 M⁻¹ s⁻¹

B2: Nitroreductase (Bacillus amyloliquefaciens) (protein)
chain: MKVLVLAVHPDMENSAVNKAWAEELKKHDELTVRELYKEYPDGQIDAEKERQLCEQYDRIVFQFPLYWYSAPPLLKTWMDHVLSYGWAYGSKGKALHGKELMLAVSVGAGEDAYQAGGSNHFTLSELLRPFQAMANFTGMTYLPAFALYGVNGADATDIHDNAKRLAAYIKKSF
Km [21]: 618 µM
kcat [21]: 8.2 s⁻¹
kcat/Km [21]: 13300 M⁻¹ s⁻¹
